Experimental data pooled from the literature.
Target: Aurora kinase B (AURKB, Homo sapiens, UniProt Q96GD4)
Read-out: enzyme activity

The remaining activity of `Cn1c(=O)n(-c2ccc(C(C)(C)C#N)cc2)c2c3cc(-c4cnc5ccccc5c4)ccc3ncc21` is reported as 101% (inhibitor; 10 µM).
The remaining activity of `O=C(Nc1cnn(-c2csc(C(=O)NC3COC3)c2)c1)Nc1c(F)cccc1Cl` is reported as 69.8% (inhibitor; 5 µM).
`CC(C)(O)[C@H]1CC[C@H](Nc2ccc3ncc(-c4cccc(C(F)(F)F)c4)n3n2)CC1` has a remaining activity of 82.1% (inhibitor; 1 µM).
`Cc1nn(CC(F)(F)F)cc1Nc1ncc(Br)c(NCc2ccc(S(N)(=O)=O)cc2)n1` has a remaining activity of 87% (inhibitor, radiometric; 1 µM).
`Cc1ccc(Nc2nccc(N(C)c3ccc4c(C)n(C)nc4c3)n2)cc1S(N)(=O)=O` gave a remaining activity of 64.6% (inhibitor; 0.5 µM).
The remaining activity of `O=C(NCCCNc1nc(Nc2cccc(NC(=O)N3CCCC3)c2)ncc1Br)C1CCC1` is reported as 5% (inhibitor, radiometric; 1 µM).
`Oc1cccc(-c2nc(N3CCOCC3)c3oc4ncccc4c3n2)c1` gave a remaining activity of 95% (inhibitor; 10 µM).
`O=c1cc(-c2cccc3c2Sc2ccccc2S3)oc(N2CCOCC2)c1` has a remaining activity of 95.8% (inhibitor; 0.5 µM).
`CCCOc1ccc(OC)c(F)c1C(=O)c1ccc(C(=O)N[C@@H]2CNC[C@H]2NC(=O)c2ccc3[nH]ncc3c2)cc1` has a remaining activity of 10% (inhibitor; 10 µM).
For `Cc1nn(CC(F)(F)F)cc1Nc1ncc(C2CC2)c(NCc2ccc(S(N)(=O)=O)cc2)n1`, the remaining activity was 102% (inhibitor, radiometric; 1 µM).
The remaining activity of `CC(C)(C)C(=O)c1sc(NC2CCCCC2)nc1N` is reported as 107% (inhibitor; 10 µM).
For `O=C(NCCCNc1nc(Nc2cccc(CN3CCOCC3)c2)ncc1C1CC1)C1CCC1`, the remaining activity was 5% (inhibitor, radiometric; 1 µM).
The remaining activity of `Nc1nc(Nc2ccccc2)sc1C(=O)c1c(F)cccc1F` is reported as 24% (inhibitor; 10 µM).
For `CC(C)(C)c1nc2c(s1)c1nc(N)ncc1c1ccc(NS(=O)(=O)c3c(F)cccc3F)c(F)c12`, the remaining activity was 90% (inhibitor, radiometric; 1 µM).
With `COc1cc2ncnc(Nc3ccc(F)c(Cl)c3)c2cc1OCCCN1CCOCC1` the remaining activity was 106% (0.5 µM).
The remaining activity of `Cc1nn(CC(F)(F)F)cc1Nc1ncc(Br)c(NCCCNC(=O)C2CCC2)n1` is reported as 38% (inhibitor, radiometric; 1 µM).
For `O=C1Nc2ccc(Cl)cc2C1=Cc1cc(Cl)c(O)c(Cl)c1`, the remaining activity was 9.19% (0.5 µM).
With `NS(=O)(=O)c1ccc(CNc2ccnc(Nc3cccc(NC(=O)N4CCCC4)c3)n2)cc1` the remaining activity was 53% (inhibitor, radiometric; 1 µM).
The remaining activity of `COc1cc(Nc2cnc(C#N)c(O[C@H](C)CN(C)C)n2)ncc1-c1cnn(C)c1` is reported as 53% (inhibitor, radiometric; 10 µM).
